The record followed here is paper PMC8897028 (Acta Pharmaceutica Sinica. B, 2021).

Positions count from the first letter of the chain named.

What all share (type): cell-based
One test has as its target hTRPA1 (Homo sapiens, UniProt O75762). The test can be described thus: whole-cell patch-clamp of TRPA1 currents in HEK293 cells. Particulars: compound 50 μmol/L; current evoked by AITC 300 μmol/L. An outline of the steps: (§1)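 Human channel cDNAs were transiently transfected into HEK293 cells with Lipofectamine 2000. EGFP-positive cells were recorded whole-cell 18 h later at 22–24 °C with ~4.0 MΩ fire-polished pipettes. Cells were held at 0 mV with 500-ms ramps from −100 to +100 mV every 2 s. Test compound in perfusion solution was co-applied with agonist, and average current inhibition was summarised; n = 4–6.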
(The patch-clamp technique gives a direct electrical read-out from membranes.)

For the next test, the target named is T1, mTRPV3 T636A (Mus musculus, UniProt Q8K424, T636A).
T1 sequence (Q8K424 1-791 T636A): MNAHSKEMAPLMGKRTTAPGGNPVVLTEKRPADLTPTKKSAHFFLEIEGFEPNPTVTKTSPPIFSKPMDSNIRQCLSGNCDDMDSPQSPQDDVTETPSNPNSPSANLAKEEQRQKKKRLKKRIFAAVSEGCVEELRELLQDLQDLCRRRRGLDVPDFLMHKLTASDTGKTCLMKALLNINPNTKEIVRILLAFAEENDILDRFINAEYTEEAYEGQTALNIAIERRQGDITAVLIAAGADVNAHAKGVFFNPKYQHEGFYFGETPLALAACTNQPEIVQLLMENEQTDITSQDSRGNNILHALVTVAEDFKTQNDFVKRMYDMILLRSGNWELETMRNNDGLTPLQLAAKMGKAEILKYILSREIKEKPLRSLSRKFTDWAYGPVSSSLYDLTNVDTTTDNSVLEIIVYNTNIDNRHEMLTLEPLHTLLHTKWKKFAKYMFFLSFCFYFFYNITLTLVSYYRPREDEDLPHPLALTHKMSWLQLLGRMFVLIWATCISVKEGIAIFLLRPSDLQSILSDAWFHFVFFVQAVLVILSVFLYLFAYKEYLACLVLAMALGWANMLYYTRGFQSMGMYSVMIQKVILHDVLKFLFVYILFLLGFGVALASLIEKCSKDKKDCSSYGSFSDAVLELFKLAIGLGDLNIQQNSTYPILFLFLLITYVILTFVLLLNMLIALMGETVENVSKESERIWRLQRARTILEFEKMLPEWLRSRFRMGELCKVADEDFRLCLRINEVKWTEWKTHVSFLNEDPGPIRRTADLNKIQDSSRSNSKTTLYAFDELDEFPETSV
The test can be described thus: whole-cell patch-clamp of mTRPV3 T636A mutant in HEK293 cells. Particulars: compound 50 μmol/L; 2-APB; compared with WT mTRPV3. An outline of the steps: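 Mouse Trpv3 point mutants were made by site-directed mutagenesis, sequence-verified, and transiently expressed in HEK293 cells alongside wild-type mTRPV3. Whole-cell ramp recordings (−100 to +100 mV, 500 ms, holding 0 mV) were made at 22–24 °C. Currents were activated by 2-APB, and inhibition by 50 μmol/L test compound in the presence of 2-APB was compared with wild type; n = 3–8.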

A further test addresses hTRPV1 (Homo sapiens, UniProt Q8NER1). The test can be described thus: whole-cell patch-clamp of TRPV1 currents in HEK293 cells. Conditions: compound 50 μmol/L; current induced by capsaicin 1 μmol/L. Put shortly:
as §1

The target in another test is T2, mTRPV3 H426A (Mus musculus, UniProt Q8K424, H426A).
T2 sequence (Q8K424 1-791 H426A): T1 sequence (Q8K424 1-791 T636A) with H426A, A636T
In words: whole-cell patch-clamp of mTRPV3 H426A mutant in HEK293 cells. Conditions: compound 100 µmol/L; carvacrol 300 μmol/L. An outline of the steps:
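The sequence-confirmed site-directed mTRPV3 mutant was transiently expressed in HEK293 cells, and EGFP-positive cells were recorded whole-cell 18 h post-transfection. Cells were held at 0 mV with 500-ms ramps from −100 to +100 mV every 2 s, at 22–24 °C. Compounds were diluted in perfusion solution.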

Sequence of hTRPA1 (O75762 whole entry, the tested form may be a part): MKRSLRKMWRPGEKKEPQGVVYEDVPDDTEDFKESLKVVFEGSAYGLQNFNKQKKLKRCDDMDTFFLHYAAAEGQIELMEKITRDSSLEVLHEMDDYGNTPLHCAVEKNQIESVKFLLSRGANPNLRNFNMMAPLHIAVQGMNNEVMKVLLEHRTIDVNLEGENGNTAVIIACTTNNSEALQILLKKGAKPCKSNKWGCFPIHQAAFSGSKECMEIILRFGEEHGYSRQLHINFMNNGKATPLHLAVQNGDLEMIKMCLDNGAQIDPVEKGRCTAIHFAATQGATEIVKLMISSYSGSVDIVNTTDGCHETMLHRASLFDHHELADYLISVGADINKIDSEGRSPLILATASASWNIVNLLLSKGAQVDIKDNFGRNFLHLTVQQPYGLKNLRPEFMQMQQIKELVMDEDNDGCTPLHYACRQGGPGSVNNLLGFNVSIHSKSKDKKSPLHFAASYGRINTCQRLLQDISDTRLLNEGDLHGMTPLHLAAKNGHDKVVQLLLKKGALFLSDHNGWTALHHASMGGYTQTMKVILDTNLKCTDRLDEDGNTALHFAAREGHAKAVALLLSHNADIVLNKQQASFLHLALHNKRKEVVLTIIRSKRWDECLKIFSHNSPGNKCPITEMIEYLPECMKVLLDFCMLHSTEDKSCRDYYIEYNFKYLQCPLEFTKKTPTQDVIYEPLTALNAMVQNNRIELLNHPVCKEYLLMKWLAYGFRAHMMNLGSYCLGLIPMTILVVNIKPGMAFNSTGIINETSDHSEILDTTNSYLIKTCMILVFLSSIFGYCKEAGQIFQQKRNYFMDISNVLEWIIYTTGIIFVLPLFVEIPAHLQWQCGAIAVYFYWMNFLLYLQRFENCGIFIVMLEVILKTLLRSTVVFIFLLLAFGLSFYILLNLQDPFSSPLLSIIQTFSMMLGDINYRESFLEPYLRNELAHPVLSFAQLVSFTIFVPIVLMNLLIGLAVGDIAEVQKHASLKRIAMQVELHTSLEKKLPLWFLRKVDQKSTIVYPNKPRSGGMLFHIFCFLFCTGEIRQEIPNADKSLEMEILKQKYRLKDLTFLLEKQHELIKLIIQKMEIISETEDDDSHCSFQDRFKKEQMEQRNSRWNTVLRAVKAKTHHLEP
Sequence of hTRPV1 (Q8NER1 whole entry): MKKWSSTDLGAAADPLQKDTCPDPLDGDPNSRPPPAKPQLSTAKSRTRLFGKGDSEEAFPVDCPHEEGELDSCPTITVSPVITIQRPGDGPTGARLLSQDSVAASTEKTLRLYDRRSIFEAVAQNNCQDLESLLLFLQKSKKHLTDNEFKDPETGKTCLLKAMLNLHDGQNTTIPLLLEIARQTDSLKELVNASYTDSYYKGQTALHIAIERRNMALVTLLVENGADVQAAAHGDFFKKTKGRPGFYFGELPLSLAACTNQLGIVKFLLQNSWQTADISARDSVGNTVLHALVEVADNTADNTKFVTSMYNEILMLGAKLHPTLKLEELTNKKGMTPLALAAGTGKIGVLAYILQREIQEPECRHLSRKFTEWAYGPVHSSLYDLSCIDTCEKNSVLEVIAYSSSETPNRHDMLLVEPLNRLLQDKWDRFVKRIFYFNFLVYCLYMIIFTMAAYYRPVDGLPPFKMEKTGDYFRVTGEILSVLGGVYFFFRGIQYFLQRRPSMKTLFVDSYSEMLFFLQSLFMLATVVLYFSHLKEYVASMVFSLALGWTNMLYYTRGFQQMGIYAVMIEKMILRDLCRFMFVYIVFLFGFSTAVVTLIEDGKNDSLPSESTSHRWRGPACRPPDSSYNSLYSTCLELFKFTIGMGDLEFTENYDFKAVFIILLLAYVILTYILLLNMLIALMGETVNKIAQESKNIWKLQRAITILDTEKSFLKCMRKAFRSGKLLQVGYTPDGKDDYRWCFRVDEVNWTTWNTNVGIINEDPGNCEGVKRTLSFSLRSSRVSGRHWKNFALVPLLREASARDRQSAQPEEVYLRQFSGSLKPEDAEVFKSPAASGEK

For the molecule `O=C(/C=C/c1ccc(O)c(O)c1)O[C@@H]1[C@H](O)C[C@@](O)(C(=O)O)C[C@H]1OC(=O)/C=C/c1ccc(O)c(O)c1` [IAB, isochlorogenic acid B], the “inhibition of TRPA1 current” value against hTRPA1 is “no inhibitory effect”. Further, the “effect of mutation on compound-induced inhibition of mTRPV3 currents” value at mTRPV3 T636A is recorded as “markedly reduced”. The “inhibition of TRPV1 currents” value at hTRPV1 is on record as “no obvious inhibition”. Also, the “inhibition of carvacrol-mediated H426A mutant currents” value against mTRPV3 H426A is on record as “markedly inhibited”.
For `O=C(/C=C/c1ccc(O)c(O)c1)O[C@@H]1C[C@](O)(C(=O)O)C[C@@H](OC(=O)/C=C/c2ccc(O)c(O)c2)[C@H]1O` [IAA, isochlorogenic acid A], in that order: “no inhibitory effect”, “markedly reduced”, “no obvious inhibition” and “markedly inhibited”.
